This is a sample that favours compounds with a hit; in the whole collection about 1.3% have one here.
PP1 inh – counter-screen for PP5 inhibitors: inhibitors of human PP1-alpha; P62136; purified PP1alpha, OMFP fluorescence; inhibition, % at 6.7 µM; 320,000 compounds, 0.9% hits; AID 2235;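 active means inhibition above the mean inhibition of all tested compounds plus 3 SD, computed separately for each screening campaign, cut at about 15% in these data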
PP5 primary – PP5 (human) phosphatase inhibition. purified PP5c, OMFP substrate fluorescence. 320,000 compounds, 0.18% hits. P53041. inhibition, % at 6.7 µM. AID 1987;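 active means inhibition above the campaign's mean inhibition across all tested compounds plus 3 SD, cut at about 9.5% in these data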
NR2E3 ag-1 – human photoreceptor-specific nuclear receptor agonism | 360,000 compounds, 0.35% hits | inhibition of corepressor binding, % at 3.98 µM | AID 602229 | CHO-S Gal4-NCOR/VP16-NR2E3 two-hybrid, luciferase;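 active means inhibition above the mean of all tested compounds plus 3 SD, cut at about 70% in these data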;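 further: higher means lower luciferase signal from less NR2E3 corepressor binding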
Target sequence (Q9Y5X4 whole entry, looked up, the tested form may be a part): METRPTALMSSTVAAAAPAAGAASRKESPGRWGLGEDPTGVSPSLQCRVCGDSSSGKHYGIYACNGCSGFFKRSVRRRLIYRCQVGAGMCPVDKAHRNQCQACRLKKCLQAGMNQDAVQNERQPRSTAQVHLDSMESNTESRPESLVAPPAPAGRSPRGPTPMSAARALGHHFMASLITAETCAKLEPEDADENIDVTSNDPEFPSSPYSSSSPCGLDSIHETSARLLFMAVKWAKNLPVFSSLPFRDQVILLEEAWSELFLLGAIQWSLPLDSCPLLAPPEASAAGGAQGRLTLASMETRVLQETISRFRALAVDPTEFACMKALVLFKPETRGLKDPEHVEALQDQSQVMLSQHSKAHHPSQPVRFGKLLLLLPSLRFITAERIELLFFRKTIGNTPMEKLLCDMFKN
NR2E3 ag-2 – activates human photoreceptor nuclear receptor NR2E3; 320,000 compounds, 0.12% hits; Q9Y5X4; inhibition of corepressor binding, % at 4.78 µM; GST-NR2E3/biotin-RetCOR TR-FRET, 1536-well;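 active means percent inhibition above the cutoff of mean plus 3 SD of all tested compounds, set per screening campaign, cut at about 20% in these data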
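system = GST-tagged NR2E3 plus biotinylated RetCOR corepressor | input = 1.35 nM GST-NR2E3 | also added = 7 nM biotin-RetCOR | schedule = 5 h incubation at 4 °C | measured by = TR-FRET with europium anti-GST and streptavidin-D2, 340 nm excitation | read-out = percent loss of FRET ratio relative to control wells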
NR2E3 ag confirm – confirmation of human NR2E3 agonists | shares compounds with NR2E3 ag-1 | CHO-S mammalian two-hybrid NR2E3-NCOR, luciferase luminescence | inhibition, % at 3.98 µM | 2,300 compounds, 51% hits | AID 624378;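 active means average inhibition above a cutoff equal to the mean inhibition of all tested compounds plus one SD, cut at about 70% in these data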
VP16 counter – reduces GAL4-VP16 reporter signal in NR2E3 counterscreen. 2,300 compounds, 29% hits. CHO-S GAL4-VP16 luciferase reporter, luminescence. inhibition, % at 3.98 µM. AID 624379. shares compounds with NR2E3 ag-1;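 active means mean inhibition above a cutoff equal to the average over all tested compounds plus one standard deviation, cut at about 70% in these data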;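 further: luciferase from a UAS reporter driven by GAL4-VP16 transactivation; higher means less reporter light so more repression of VP16 activity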
Hits are given with their value; . = inactive; / = no result given.

SMILES	PP1 inh	PP5 primary	NR2E3 ag-1	NR2E3 ag-2	NR2E3 ag confirm	VP16 counter
OC[C@@H]1CN(Cc2ccc(-c3ccccc3)cc2)C[C@H](n2cnc3c(NCc4ccco4)ncnc32)O1	/	/	.	/	75.0	.
CC(O)(c1cccnc1)c1nc(-c2cccc(C(F)(F)F)c2)cs1 (centres undefined)	/	/	.	/	.	.
O=C(c1cc(S(=O)(=O)N2CCOCC2)ccc1Cl)N1CCC(Cc2ccccc2)CC1	.	.	.	.	.	.
COc1ccc(CCNc2c(C)c(C)nc3ncnn23)cc1	.	.	93.5	.	93.7	75.4
CC(=O)c1ccc(S(=O)(=O)N2CCN(c3ccnc4cc(Cl)ccc34)CC2)cc1	/	/	.	/	.	.
O=C(NC1CCN(Cc2ccccc2)CC1)C1CCN(S(=O)(=O)c2cccc([N+](=O)[O-])c2)CC1	.	.	.	.	/	/
CCOC(=O)C(=O)NNc1ccc(F)cc1	.	.	.	.	.	.
Oc1c(Cl)cc(CN2CCCCC2)c2cccnc12	.	.	.	.	/	/
OC[C@@H]1CN(Cc2ccc(-c3ccccc3)cc2)C[C@H](n2cnc3c(NCc4ccncc4)ncnc32)O1	/	/	.	/	74.2	.
CC(C)(C)CC(=O)Nc1nnc(C(F)(F)F)s1	.	.	.	.	/	/
O=C(NC1CC1)c1nc2c(nnn2Cc2ccccc2Cl)c(=O)[nH]1	.	.	.	.	/	/
CC(C)(C)[C@H]1C=C(C(=O)Nc2ccccc2)O[C@@H](OCCCCO)C1	.	.	.	.	.	.
Cc1ccc(S(=O)(=O)Nc2ccc3nc(C)sc3c2)c(C)c1	.	.	.	.	72.0	.
COCc1ccc(CN2CCC(n3nccc3NC(=O)CCOc3ccccc3)CC2)o1	.	.	.	.	/	/
CCc1nc2c(OCC(=O)C(C)(C)C)cccn2c1N(C)C(=O)Nc1ccccc1OC	/	/	.	/	/	/
CC1(C(=O)Nc2ccc3c(c2)OCO3)CCN1C(=O)Cc1ccc(-c2ccccc2)cc1 (centres undefined)	/	/	94	/	97	84
Cc1c(C(C)NC(=O)c2cc(COc3cccc4cnccc34)on2)cnn1C (centres undefined)	.	.	72.1	.	.	.
Cc1cc(C)c(-c2c(O)c3cccnc3n(C)c2=O)c(C)c1	.	.	.	.	/	/
N/C(=N\OC(=O)Cc1ccc(-c2ccccc2)cc1)c1ccncc1	.	.	.	.	/	/
N#CC1(NC(=O)CN2C(=O)NC(c3ccccc3)(c3ccccc3)C2=O)CCCC1	.	.	.	.	/	/
O=S(=O)(c1cccc(NC(=S)N2CCN(c3cccc(Cl)c3)CC2)c1)C(F)F	.	.	.	.	80	.
Cc1ccc(CNC(=O)c2cc3c(s2)CS(=O)(=O)C3)cc1	.	.	.	.	/	/
CS(=O)(=O)N1CCN(c2ccccc2NC(=O)c2cc3ccccc3o2)CC1	.	.	.	.	/	/
Cc1ccccc1NC(=S)NCC(c1cccnc1)N(C)C (centres undefined)	.	.	.	.	/	/
CCc1ccc(CN(C)C(=O)c2cc(COc3cccc4cnccc34)on2)cc1	.	.	107.8	.	98.3	89.0
SMILES	PP1 inh	PP5 primary	NR2E3 ag-1	NR2E3 ag-2	NR2E3 ag confirm	VP16 counter
CCCC(=O)c1ccc(N2CCN(C(=O)c3ccccc3Br)CC2)c(F)c1	.	.	83.6	.	73.7	.
O=C(Oc1ccnc2cc(Cl)ccc12)N1CCCCCC1	.	.	.	.	.	.
COC(C(=O)C(O)C(C)O)C1Cc2cc3cc(OC4CC(OC5CC(O)C(O)C(C)O5)C(O)C(C)O4)c(C)c(O)c3c(O)c2C(=O)C1OC1CC(OC2CC(OC3CC(O)C(OC)C(C)O3)C(O)C(C)O2)C(O)C(C)O1 (centres undefined)	/	/	96.1	/	92.8	74.9
N#Cc1ccccc1NC(=O)COC(=O)c1ccc2c(c1)OCCO2	.	.	.	.	/	/
C[C@H](CO)N1C[C@H](C)[C@@H](CN(C)C(=O)CN2CCOCC2)Oc2ncc(-c3cncnc3)cc2C1=O	/	/	.	/	/	/
N=C(N)c1ccc(/C=C/c2ccc(C(=N)N)cc2O)cc1	.	.	.	.	/	/
Cc1ccc(NC(=S)/C(C#N)=C2/Nc3ccccc3S2)cc1	/	/	93.0	/	99.4	.
COC(=O)c1ccc(C2C(C(=O)c3cc4ccccc4o3)=C(O)C(=O)N2CCCN(C)C)cc1 (centres undefined)	.	.	.	.	/	/
O=C(COC(=O)c1ccc(F)c([N+](=O)[O-])c1)NC(=O)NCc1ccccc1	/	/	.	/	/	/
